From ChEMBL document CHEMBL1157567, “Design, synthesis, and evaluation of 2-methyl- and 2-amino-N-aryl-4,5-dihydrothiazolo[4,5-h]quinazolin-8-amines as ring-constrained 2-anilino-4-(thiazol-5-yl)pyrimidine cyclin-dependent kinase inhibitors” (J Med Chem, 2010)
Calls of active or inactive are those of the source. The calls are words filed in the database; no cut-off is given here.

What was measured:
[1] = target: Cyclin-dependent kinase 4/cyclin D1 (Homo sapiens, UniProt P11802); test: inhibition of CDK4/Cyclin D1; type: protein-complex assay
Chain of Cyclin-dependent kinase 4/cyclin D1 (P11802 whole entry): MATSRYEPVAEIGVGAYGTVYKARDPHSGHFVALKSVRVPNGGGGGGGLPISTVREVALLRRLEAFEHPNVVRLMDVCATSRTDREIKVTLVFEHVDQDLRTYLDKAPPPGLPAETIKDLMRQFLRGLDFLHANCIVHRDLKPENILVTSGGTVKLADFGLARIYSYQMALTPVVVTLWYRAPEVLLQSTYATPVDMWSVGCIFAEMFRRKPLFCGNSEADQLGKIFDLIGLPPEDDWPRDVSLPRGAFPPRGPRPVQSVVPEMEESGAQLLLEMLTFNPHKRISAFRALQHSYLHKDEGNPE
Chain of Cyclin-dependent kinase 4/cyclin D1 (P24385 whole entry, further chain): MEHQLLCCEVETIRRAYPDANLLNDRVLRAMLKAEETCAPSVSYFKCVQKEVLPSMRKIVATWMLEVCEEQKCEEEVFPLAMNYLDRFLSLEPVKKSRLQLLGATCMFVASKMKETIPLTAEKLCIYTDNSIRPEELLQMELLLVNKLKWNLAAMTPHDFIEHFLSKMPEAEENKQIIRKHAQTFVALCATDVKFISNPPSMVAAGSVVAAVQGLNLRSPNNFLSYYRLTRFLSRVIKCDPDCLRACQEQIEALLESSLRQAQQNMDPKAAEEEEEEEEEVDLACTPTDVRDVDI
Outline: (§1)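 Kinase activity measured over 10-point dose-response curves to give IC50; apparent Ki derived from IC50 using the ATP Km of each kinase.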

[2] = target: Cyclin-dependent kinase 2/cyclin E1 (Homo sapiens, UniProt P24941); test: inhibition of CDK2/Cyclin E; type: protein-complex assay; outline: as §1
CDK9/cyclin T1 = CDK9/cyclin T1 (Homo sapiens, UniProt P50750); test: inhibition of CDK9/CyclinT1; type: protein-complex assay; outline: as §1
Chain of CDK9/cyclin T1 (O60563 whole entry): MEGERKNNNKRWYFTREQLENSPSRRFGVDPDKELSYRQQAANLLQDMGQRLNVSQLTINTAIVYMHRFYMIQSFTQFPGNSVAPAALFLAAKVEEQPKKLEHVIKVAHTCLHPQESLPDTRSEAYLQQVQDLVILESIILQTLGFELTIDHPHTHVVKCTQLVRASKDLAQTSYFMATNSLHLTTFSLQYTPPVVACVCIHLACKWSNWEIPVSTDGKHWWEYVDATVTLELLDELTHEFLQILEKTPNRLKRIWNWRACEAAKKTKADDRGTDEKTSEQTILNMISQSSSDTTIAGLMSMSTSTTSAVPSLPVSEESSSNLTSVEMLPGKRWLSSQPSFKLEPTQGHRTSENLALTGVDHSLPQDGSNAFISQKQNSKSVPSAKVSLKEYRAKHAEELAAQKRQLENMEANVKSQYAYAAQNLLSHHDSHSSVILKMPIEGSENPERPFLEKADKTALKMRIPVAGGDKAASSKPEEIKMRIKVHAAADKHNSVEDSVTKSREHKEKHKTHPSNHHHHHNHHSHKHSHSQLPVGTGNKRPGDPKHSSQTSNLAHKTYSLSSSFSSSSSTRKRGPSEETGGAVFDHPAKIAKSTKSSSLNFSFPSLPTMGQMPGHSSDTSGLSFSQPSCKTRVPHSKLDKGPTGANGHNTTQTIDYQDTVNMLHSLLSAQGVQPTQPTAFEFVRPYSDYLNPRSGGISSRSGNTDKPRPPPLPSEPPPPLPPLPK
Chain of CDK9/cyclin T1 (P50750 whole entry): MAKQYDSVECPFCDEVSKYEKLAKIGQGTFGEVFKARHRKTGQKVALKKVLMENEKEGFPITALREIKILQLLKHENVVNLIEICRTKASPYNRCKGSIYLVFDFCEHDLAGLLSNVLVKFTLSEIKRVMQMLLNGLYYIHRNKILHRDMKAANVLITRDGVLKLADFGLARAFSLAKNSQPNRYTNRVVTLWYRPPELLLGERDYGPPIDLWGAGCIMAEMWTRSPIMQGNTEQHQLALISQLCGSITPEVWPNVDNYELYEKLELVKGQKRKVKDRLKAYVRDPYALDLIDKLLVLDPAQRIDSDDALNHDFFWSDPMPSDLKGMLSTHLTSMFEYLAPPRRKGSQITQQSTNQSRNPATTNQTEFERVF

[3] = target: Cyclin-dependent kinase 1/cyclin B1 (Homo sapiens, UniProt P06493); test: inhibition of CDK1/Cyclin B; type: protein-complex assay; outline: as §1
Chain of Cyclin-dependent kinase 1/cyclin B1 (P06493 whole entry): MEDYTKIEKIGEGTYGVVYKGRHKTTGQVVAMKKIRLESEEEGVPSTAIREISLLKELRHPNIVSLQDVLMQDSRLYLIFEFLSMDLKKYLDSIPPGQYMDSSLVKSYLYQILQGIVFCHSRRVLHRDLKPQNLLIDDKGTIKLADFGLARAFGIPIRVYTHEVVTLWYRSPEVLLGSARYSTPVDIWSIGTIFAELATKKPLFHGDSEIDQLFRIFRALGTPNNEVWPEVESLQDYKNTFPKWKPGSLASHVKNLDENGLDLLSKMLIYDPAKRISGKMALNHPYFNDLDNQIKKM
Chain of Cyclin-dependent kinase 1/cyclin B1 (P14635 whole entry, further chain): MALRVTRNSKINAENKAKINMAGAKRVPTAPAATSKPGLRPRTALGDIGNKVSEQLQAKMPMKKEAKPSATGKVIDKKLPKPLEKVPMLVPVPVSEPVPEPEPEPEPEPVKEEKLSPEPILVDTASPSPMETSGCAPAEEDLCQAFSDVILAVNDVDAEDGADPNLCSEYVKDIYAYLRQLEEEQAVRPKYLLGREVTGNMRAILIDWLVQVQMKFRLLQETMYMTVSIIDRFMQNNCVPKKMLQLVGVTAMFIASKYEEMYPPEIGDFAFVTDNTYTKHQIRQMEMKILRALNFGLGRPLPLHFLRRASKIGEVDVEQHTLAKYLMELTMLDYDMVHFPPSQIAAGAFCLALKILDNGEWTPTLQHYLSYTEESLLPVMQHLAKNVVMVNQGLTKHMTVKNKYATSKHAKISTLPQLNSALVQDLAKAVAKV

[4] = target: Cyclin-dependent kinase 7/ cyclin H (Homo sapiens, UniProt P50613); test: inhibition of CDK7/Cyclin H/MAT1; type: protein-complex assay; outline: as §1
Chain of Cyclin-dependent kinase 7/ cyclin H (P51946 whole entry): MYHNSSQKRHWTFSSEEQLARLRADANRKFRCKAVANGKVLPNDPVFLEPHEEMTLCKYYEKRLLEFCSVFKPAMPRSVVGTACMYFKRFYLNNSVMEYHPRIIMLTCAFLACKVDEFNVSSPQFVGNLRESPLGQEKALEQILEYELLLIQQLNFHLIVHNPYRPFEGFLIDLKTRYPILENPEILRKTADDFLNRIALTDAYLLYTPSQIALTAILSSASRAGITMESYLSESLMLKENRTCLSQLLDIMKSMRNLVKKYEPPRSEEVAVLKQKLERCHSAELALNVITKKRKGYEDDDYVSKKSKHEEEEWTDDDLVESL
Chain of Cyclin-dependent kinase 7/ cyclin H (P50613 whole entry): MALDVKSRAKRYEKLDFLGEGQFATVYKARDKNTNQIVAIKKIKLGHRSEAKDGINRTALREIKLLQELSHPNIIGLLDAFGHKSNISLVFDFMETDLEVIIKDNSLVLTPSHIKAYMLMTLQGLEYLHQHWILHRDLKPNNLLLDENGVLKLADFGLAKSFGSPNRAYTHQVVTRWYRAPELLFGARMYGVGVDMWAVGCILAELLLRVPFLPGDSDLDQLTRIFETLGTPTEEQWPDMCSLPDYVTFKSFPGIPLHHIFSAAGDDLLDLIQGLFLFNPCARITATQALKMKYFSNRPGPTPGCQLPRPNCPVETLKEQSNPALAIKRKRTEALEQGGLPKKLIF

WI-38 [5] = test: Induction of apoptosis in human WI38 cells assessed as TUNEL-positive cells at 5 uM after 24 hrs by TUNEL assay-based flow cytometric analysis; type: functional
Outline: (§2)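 Cells exposed 24 h to 5 µM compound or assay diluent alone; TUNEL labelling with flow cytometry, 10 000 cells collected; apoptotic (TUNEL-positive) fraction gated against DNA-content cell cycle stage.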

SAOS-2 = test: Antiproliferative activity against human Saos2 cells after 72 hrs by MTT assay; type: functional, cell-based; conditions: SAOS-2, 72 h
Outline: (§3)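 MTT (thiazolyl blue tetrazolium) colorimetric viability read-out after 72 h continuous exposure of cultured cells to test compound.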

[6] = target: T1, Cyclin-dependent kinase (Homo sapiens) (UniProt P06493+P11802+P24941+Q00535+Q00534+P50613+Q00526+Q00536+Q07002+P49336+Q00537+P21127+Q96Q40+Q9BWU1+O94921+P50750+Q15131+Q14004+Q8IZL9+Q9NYV4); test: Inhibition of CDK in human A2780 cells assessed as reduction of RNAP2 phosphorylation at Ser5 site at 5 uM after 6 hrs by Western bloting; type: cell-based
Outline: (§4)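 Total cell lysate protein (10 µg) resolved on reducing 4-12% gradient SDS-PAGE after 6 h treatment at 5 µM; probed for RNAP-II phospho-Ser2 and phospho-Ser5 CTD alongside total RNAP-II.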

[7] = target: T1, Cyclin-dependent kinase (Homo sapiens); test: Inhibition of CDK in human A2780 cells assessed as increase in p53 levels at 5 uM after 6 hrs by Western bloting; type: cell-based
HeLa = test: Antiproliferative activity against human HeLa cells after 72 hrs by MTT assay; type: functional, cell-based; outline: as §3
[8] = target: T1, Cyclin-dependent kinase (Homo sapiens); test: Inhibition of CDK in human A2780 cells assessed as reduction of pRb levels at 5 uM after 6 hrs by Western bloting; type: cell-based
A2780 [9] = test: Induction of apoptosis in human A2780 cells assessed as TUNEL-positive cells at 5 uM after 24 hrs by TUNEL assay-based flow cytometric analysis; type: functional; outline: as §2
A549 = test: Antiproliferative activity against human A549 cells after 72 hrs by MTT assay; type: functional, cell-based; conditions: A549, 72 h; outline: as §3
MCF7 = test: Antiproliferative activity against human MCF7 cells after 72 hrs by MTT assay; type: functional, cell-based; conditions: MCF7, 72 h; outline: as §3
[10] = target: T1, Cyclin-dependent kinase (Homo sapiens); test: Inhibition of CDK in human A2780 cells assessed as reduction of RNAP2 phosphorylation at Ser2 site at 5 uM after 6 hrs by Western bloting; type: cell-based; outline: as §4
HT-29 = test: Antiproliferative activity against human HT-29 cells after 72 hrs by MTT assay; type: functional, cell-based; conditions: HT-29, 72 h; outline: as §3
WI-38 [11] = test: Induction of apoptosis in human WI38 cells assessed as caspase 3/7 activity at 2.5 uM after 24 hrs […]; type: functional, cell-based
Outline: (§5)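 Caspase-3/7 luminescent assay: 10 000 cells seeded per well, treated 24 h; detection reagent added directly at equal volume to medium, read after further 30 min at room temperature.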

A2780 [12] = test: Induction of apoptosis in human A2780 cells assessed as caspase 3/7 activity at 2.5 uM after 24 hrs […]; type: functional, cell-based; outline: as §5

| SMILES | Ki [1] | Ki [2] | Ki (CDK9/cyclin T1) | Ki [3] | Ki [4] | also measured |
| --- | --- | --- | --- | --- | --- | --- |
| COc1ccc(Nc2ncc3c(n2)-c2sc(C)nc2CC3)cn1 | 120 nM | 49 nM | 1000 nM | 78 nM | 1100 nM |  |
| Cc1nc2c(s1)-c1nc(Nc3ccc(O)cc3)ncc1CC2 | 540 nM | 1 nM | 490 nM | 200 nM | 300 nM |  |
| Nc1nc2c(s1)-c1nc(Nc3ccccc3)ncc1CC2 | 330 nM | 88 nM | 110 nM | 630 nM | 1200 nM |  |
| Cc1nc2c(s1)-c1nc(Nc3ccc(Cl)nc3)ncc1CC2 | 40 nM | 25 nM | 1200 nM | 19 nM | 1400 nM |  |
| Cc1nc2c(s1)-c1nc(Nc3ccc(C(F)(F)F)cc3)ncc1CC2 | 4900 nM | 160 nM | 1900 nM | 960 nM | > 10000 nM |  |
| CN(C)c1ccc(Nc2ncc3c(n2)-c2sc(N)nc2CC3)cc1 | 470 nM | 31 nM | 160 nM | 98 nM | 500 nM |  |
| COC(=O)c1ccc(Nc2ncc3c(n2)-c2sc(C)nc2CC3)cc1 | 2400 nM | 920 nM | 670 nM | 700 nM | 6300 nM |  |
| Cc1nc2c(s1)-c1nc(Nc3ccc(N4CCOCC4)cc3)ncc1CC2 | > 10000 nM | 200 nM | 640 nM | 15000 nM | 1000 nM |  |
| Cc1nc2c(s1)-c1nc(N)ncc1CC2 | > 10000 nM | > 10000 nM | > 10000 nM | > 10000 nM | > 10000 nM |  |
| Cc1nc2ccc3cnc(Nc4ccccc4)nc3c2s1 | 2700 nM | 24 nM | > 10000 nM | 1700 nM | > 10000 nM |  |

Continued, in another order:

| Ki [1] | Ki [2] | Ki (CDK9/cyclin T1) | Ki [3] | Ki [4] | SMILES | also measured |
| --- | --- | --- | --- | --- | --- | --- |
| 130 nM | 1 nM | 3 nM | 18 nM | 140 nM | Nc1nc2c(s1)-c1nc(Nc3cccc([N+](=O)[O-])c3)ncc1CC2 |  |
| > 10000 nM | 590 nM | 12000 nM | 2700 nM | 1800 nM | Cc1nc2c(s1)-c1nc(N(C)c3cccc([N+](=O)[O-])c3)ncc1CC2 |  |
| 37 nM | 10 nM | 640 nM | 2500 nM | 60 nM | Cc1nc2c(s1)-c1nc(Nc3ccc(N(C)C)cc3)ncc1CC2 |  |
| 2000 nM | 23 nM | 2 nM | 320 nM | 790 nM | Cc1nc2c(s1)-c1nc(Nc3cccc([N+](=O)[O-])c3)ncc1CC2 | Activity (WI-38 [5]): 0.7%; IC50 (SAOS-2): 1200 nM; Activity [6]: Active; Activity [7]: Active; IC50 (HeLa): 1100 nM; Activity [8]: Active; Activity (A2780 [9]): 20%; IC50 (A549): 690 nM; IC50 (MCF7): 1700 nM; Activity [10]: Active; IC50 (HT-29): 1400 nM; Activity (WI-38 [11]): inactive; Activity (A2780 [12]): Active |
| 580 nM | 11 nM | 32 nM | 360 nM | 53 nM | Cc1nc2c(s1)-c1nc(Nc3cccc(O)c3)ncc1CC2 |  |
| > 10000 nM | 130 nM | 140 nM | 310 nM | 4800 nM | Cc1nc2c(s1)-c1nc(Nc3ccc([N+](=O)[O-])cc3)ncc1CC2 |  |
| 900 nM | 1 nM | 260 nM | 750 nM | 2200 nM | Cc1nc2c(s1)-c1nc(Nc3ccccc3)ncc1CC2 |  |
| > 10000 nM | 1600 nM | > 10000 nM | 7500 nM | > 10000 nM | Cc1nc2ccc3cnc(N(C)c4cccc([N+](=O)[O-])c4)nc3c2s1 |  |
